Variants at the floor of the assay were thinned out.
B1: tRNA (parent)
chain: GUUCCGUUGGCGUAAUGGUAACGCGUCUCCCUCCUAAGGAGAAGACUGCGGGUUCGAGUCCCGUACGGAACG

Variants of: B1
Test: yeast fitness relative to wild type (ratio to wild type); higher = fitter; tRNA-Arg(CCU), competitive growth, 37 C, YPD
Outline: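 For this measurement, the tRNA-Arg(CCU) gene was varied by chemical synthesis at a 3% per-site mutation rate across 69 sites, and each variant was placed at the native genomic locus in Saccharomyces cerevisiae. The pooled strains went through a 24-hour competition in YPD at 37°C in six parallel replicates, with amplicons from start and end populations read by 100-nucleotide paired-end sequencing. Darwinian fitness relative to wild type followed from the change in each genotype's frequency. Genotypes needed ≥ 100 starting reads, and estimates < 0.5 were set to 0.5.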

Point of comparison: C5U A36U, yeast fitness 0.632. Against it:
- C5U A15G A20U — higher, 0.662
- C5G U19C G67C — higher, 0.682
- C5U A14U C31G U59A C61U — lower, ≤ 0.5
- C5G U26G A36C C66A — lower, ≤ 0.5
- C5U A15C C29U G58C — lower, ≤ 0.5
- C5U A14G C33U G50C C55U A57G — lower, ≤ 0.5
- C5G U32C — higher, 0.946
- C5U A14C U35C — lower, ≤ 0.5
- C5U A20U C30U C46U U47G — lower, ≤ 0.5
- C5U A37U — higher, 0.732
- C5U A37C — higher, 0.764
- C5G U47A G68C — lower, 0.565
- C5U A14G C46G A65U — lower, ≤ 0.5
- C5U A14U C55G A65G — lower, 0.566
- C5U A40C C46A — higher, 0.794
- C5U A37C C46U U53C A69C — lower, ≤ 0.5
- C5U A14U A21G G68C — lower, 0.588
- C5U A37U G56C — higher, 0.686
- C5G U28A A57C C66G — lower, ≤ 0.5
- C5U A14U U19C G48A C66U — lower, ≤ 0.5
- C5U A15C G18A U35C A42G — lower, ≤ 0.5
- C5U A20U C49A — lower, ≤ 0.5
- C5U A14G G68C — lower, 0.57
- C5U A14G A43G — lower, 0.553
- C5U A14C C29U C33A C49U C55G — lower, ≤ 0.5
- C5U A14U C30U G39C C60A A70C — lower, ≤ 0.5
- C5U A14C C34G A37U A40U — lower, ≤ 0.5
- C5G U26C G44A A70U — lower, 0.546
- C5G U26C — higher, 0.803
- C5G U26A — higher, 0.815
- C5G U26G — lower, 0.625
- C5U A37U C49A G56C — lower, ≤ 0.5
- C5U A14U — higher, 0.718
- C5U A14G — higher, 0.77
- C5U A14U G48A C66U — lower, ≤ 0.5
- C5G U19C U35A A43C A65C — lower, ≤ 0.5
- C5G U19A C24G C34A C55U — lower, 0.601
- C5U A15G C46G — higher, 0.892
- C5U A21U A57U A65U — lower, ≤ 0.5
- C5U A40C A42G G68A — lower, ≤ 0.5
- C5G U59A A65G — higher, 0.667
- C5U A14G U28C U64C — lower, ≤ 0.5
- C5U A14G C24U U32G A43G C66U — lower, ≤ 0.5
- C5U A21U C33U C62U A70C — lower, ≤ 0.5
- C5G U26C G44A — lower, 0.529
- C5G U13C C29U C62U — lower, ≤ 0.5
- C5G U35G C49A — lower, ≤ 0.5
- C5U A14U C49G A65U — lower, ≤ 0.5
- C5U A20U C62A G67A A70G — higher, 0.747
- C5U A14C C27U C33G C55G C61U — lower, ≤ 0.5
- C5U A20C G23C C24U C31U — lower, ≤ 0.5
- C5G U35C — higher, 0.71
- C5U A21G A37G G39C G44C C46A U54C A65C — lower, ≤ 0.5
- C5G U47A C62G G63A — lower, ≤ 0.5
- C5G U26C A69C — lower, 0.617
- C5G U19C — higher, 0.997
- C5G U19A — higher, 0.818
- C5U A21U C30G C62U — lower, 0.57
- C5U A15U — higher, 0.671
- C5U A40U A57U — lower, ≤ 0.5
- C5U A20U G67A — higher, 0.882
- C5U A21C A42G C61G — lower, ≤ 0.5
- C5U A14U C27G — lower, ≤ 0.5
- C5U A21G A45G — higher, 0.638
- C5U A20G U32G C33G C55U — lower, ≤ 0.5
- C5U A15C U32A G52C C62G U64C — lower, ≤ 0.5
- C5U A42C C66U — higher, 0.793
- C5U A20U A45U — lower, 0.582
- C5U A36G G51C — lower, ≤ 0.5
- C5U A20U U26A G52A — lower, ≤ 0.5
- C5U A21G C24A A42C — lower, ≤ 0.5
- C5U A20U A36G A65U — lower, ≤ 0.5
- C5G U16A A21C A57C — lower, 0.624
- C5G U16A G44A C46U A69C — lower, ≤ 0.5
- C5U A14C G68C — lower, ≤ 0.5
- C5G U26C U32A — lower, 0.604
- C5U A15U G23C A45U C62A — lower, ≤ 0.5
- C5G U13C A37U G51C A57C — lower, ≤ 0.5
- C5G U13C A43G G50C — lower, 0.566
- C5G U13A C31G G50A A65G — lower, ≤ 0.5
- C5G U13A C31G G50A A65C — lower, 0.58
- C5U A36G C49U A69C — lower, ≤ 0.5
- C5G U16C G67A — lower, ≤ 0.5
- C5G U19G C22U U32C G56A A65C — lower, ≤ 0.5
- C5G U13G C29U A40G — lower, ≤ 0.5
- C5U A14G C22U — lower, ≤ 0.5
- C5U A14G C22A — lower, ≤ 0.5
- C5U A21U C30G C66U — lower, ≤ 0.5
- C5G U47A G52A G68C — lower, ≤ 0.5
- C5U A15G A20U A42G G63A — lower, ≤ 0.5
- C5G U32C G38C — lower, 0.534
- C5G U13A C31G G50A G67A — lower, ≤ 0.5
- C5U A20G C46G C49G — lower, ≤ 0.5
- C5U A20C A69U — higher, 0.771
- C5U A20C C24U C34G — lower, ≤ 0.5
- C5U A37C A70C — lower, 0.631
- C5U A14G A15U U28A C33G G41C G56A — lower, ≤ 0.5
- C5U A15U C30G C33G A40G A42G A43U U54G — lower, ≤ 0.5
- C5G U13C A21G C49A — lower, ≤ 0.5
- C5U A21G U28C A36G A69G — lower, 0.599
- C5U A37G U47G A69G — lower, ≤ 0.5
- C5G U32A C34U — lower, ≤ 0.5
- C5U A21G C24A A42C G63A — lower, ≤ 0.5
- C5G U13C C24U C49U A70G — lower, ≤ 0.5
- C5G U13C C22G C29G A45C — lower, ≤ 0.5
- C5G U13A U19A C30U A70U — lower, ≤ 0.5
- C5U A37C U54A — lower, ≤ 0.5
- C5U A36G — higher, 1
- C5U A36C — higher, 0.69
- C5U A14C A45C — lower, ≤ 0.5
- C5U A21G G25A A42U G58A — higher, 0.744
- C5G U13C A21C G68A — lower, ≤ 0.5
- C5U A40U G44A C61A — lower, ≤ 0.5
- C5U A21U C33U G50A U59C — lower, ≤ 0.5
- C5G U54A — higher, 0.666
- C5G U54G — higher, 0.654
- C5U A21U C29G G58C — lower, ≤ 0.5
- C5G U26C A45C G63A — lower, ≤ 0.5
- C5G U13G A20U A37G G52C G68A — lower, ≤ 0.5
- C5G U28C A70G — higher, 0.641
- C5G U35G C49A G56A — lower, ≤ 0.5
- C5U A20G C49G G52A A57C — lower, ≤ 0.5
- C5G U19G C22U U32C A65C — lower, ≤ 0.5
- C5U A20U C55G G68A — lower, ≤ 0.5
- C5U A20U C24U C27U A45G — lower, ≤ 0.5
- C5U A20C G58A — lower, ≤ 0.5
- C5G U19G C31U U32A A45U A70U — lower, ≤ 0.5
- C5U A14G A45G A69C — lower, ≤ 0.5
- C5U A21U U32A A40U C60G — higher, 0.694
- C5U A14C A21G C30G C34U G39A C55U — lower, ≤ 0.5
- C5U A14G A36G G68C — lower, ≤ 0.5
- C5G U59G A65G — lower, 0.614
- C5G U26A A36C A42G — lower, ≤ 0.5
- C5U A14G G50C C55U A57G G68A — lower, ≤ 0.5
- C5G U35G A37G — lower, 0.536
- C5G U13C A21C G63C A69C — lower, ≤ 0.5
- C5U A36G A45U — higher, 1.01
- C5U A14C C31A A40U C60A — lower, ≤ 0.5
- C5U A14C C31G A43U C60G — lower, ≤ 0.5
- C5U A21G U26A — higher, 0.738
- C5G U47C C61G — lower, 0.519
- C5U A15C G58A — lower, 0.569
- C5U A15U C29U C31U C34U — lower, 0.519
- C5G U28G G38C C62G C66U — lower, ≤ 0.5
- C5G U19G A36U G56C A65C — lower, ≤ 0.5
- C5G U13G C24G — lower, ≤ 0.5
- C5G U13G A36U U64G — lower, ≤ 0.5
- C5U A15C A36U A65C — lower, ≤ 0.5
- C5U A37G A43C C46U C62U — lower, ≤ 0.5
- C5U A37C A40C G51A C55A G58A — lower, 0.529
- C5U A21G A42U G50C — lower, ≤ 0.5
- C5U A15U G51C C61G C62G — higher, 0.776
- C5U A20U U26A C34U C49A A57C C62U — lower, ≤ 0.5
- C5U A14C C24U A36G A70U — lower, ≤ 0.5
- C5U A20G — higher, 0.904
- C5U A20C — higher, 1.1
- C5G U47C — higher, 0.745
- C5G U47G — lower, 0.611
- C5G U26A A40U G63C — lower, ≤ 0.5
- C5G U19C U54C A69U — lower, ≤ 0.5
- C5G U19C U54C A69C — lower, ≤ 0.5
- C5U A20C U26G C30U C49U C66G — lower, ≤ 0.5
- C5U A15C A21U — lower, ≤ 0.5
- C5G U13A G23A G38A G48A C60A — lower, ≤ 0.5
- C5G U26A A36C — lower, ≤ 0.5
- C5U A14C C46A — lower, 0.548

Source: the RNAGym collection of RNA variant scans (doi:10.1126/science.aae0568)
